Assay outcomes deposited in PubChem BioAssay by several laboratories.
An excerpt weighted towards active compounds, which were near 2% of everything screened.
dFosB activator: enhances mouse delta FosB homodimer DNA binding. purified delta FosB, TAMRA-CDK5 oligo fluorescence polarization; percent of positive-control signal above neutral wells. activation, % at 25 µM. 0.99% of 340,000 active;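 active means mean activation above about 17%, with every replicate also reaching it, limit read from the data, passing the limit was not always enough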
NTR1 agonist: NTR1 (human) agonism; P30989; NTR1-U2OS beta-arrestin-GFP spot imaging, agonist mode; activation, % at 20 µM; 0.17% of 330,000 active; AID 493036;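 active means activation at or above 40% of the spot to cytoplasm intensity ratio, with at least 20 cells analyzed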
PKA-R1A act: PKA-R1A complex activation; AID 504707; activation, % at 11.4 µM; P00514+P68181; PKA-R1A dissociation, Cy5-IP20 fluorescence polarization; scaled: DMSO 0%, 113 µM cGMP 100%; 0.083% of 340,000 active;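 active means percent activation above the mean of all tested compounds plus 3 SD, cut at about 19% in these data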;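 further: higher means more PKAc released from R1A so a rise in polarization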
PKA-R2B activ: PKA-R2B complex activation; PKA-R2B holoenzyme dissociation, Cy5-IP20 fluorescence polarization; R2B truncated from residue 108, S112A mutant; 0% DMSO only, 100% 113 µM cGMP; activation, % at 11.4 µM; P22694+P31323; 0.079% of 340,000 active;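 active means activation above a cutoff set at the mean over all compounds plus 3 SD, cut at about 18% in these data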;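 further: higher means more holoenzyme dissociation and a rise in polarization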
Target sequence (P31323 whole entry, looked up, other chains not shown, the tested form may be a part): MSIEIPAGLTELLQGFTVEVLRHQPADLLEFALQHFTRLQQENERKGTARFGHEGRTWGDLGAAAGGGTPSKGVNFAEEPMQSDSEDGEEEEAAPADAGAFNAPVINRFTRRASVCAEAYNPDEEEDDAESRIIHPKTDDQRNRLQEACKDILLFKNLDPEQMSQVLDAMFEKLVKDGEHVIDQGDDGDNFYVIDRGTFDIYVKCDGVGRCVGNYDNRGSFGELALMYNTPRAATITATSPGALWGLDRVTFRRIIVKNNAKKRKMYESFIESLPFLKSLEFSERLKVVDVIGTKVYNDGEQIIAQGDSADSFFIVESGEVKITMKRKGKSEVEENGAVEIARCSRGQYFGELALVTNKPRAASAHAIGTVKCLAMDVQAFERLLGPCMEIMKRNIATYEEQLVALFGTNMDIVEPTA
CAL PDZ FP-1: blocks peptide binding to human CAL PDZ domain | Q9HD26 | purified CAL PDZ, TMR-peptide fluorescence polarization, 1 h | inhibition, % at 20 µM | 0.02% of 330,000 active;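 active means highest replicate inhibition of at least 40%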
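material = purified tagged CAL PDZ domain construct (CerCALP) | buffer or medium = sodium phosphate/NaCl buffer pH 7.4 with TCEP, IgG, Thesit | reagent = TMR-labelled reporter peptide T*-PRC34 bound in PDZ groove | incubation = 1 h room-temperature incubation prior to read | measured by = fluorescence polarization (mP) | evaluation = percent inhibition from loss of millipolarization | control set = unlabelled peptide and DMSO controls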
CAL PDZ FP-2: blocks peptide binding to the human CAL PDZ domain; Q9HD26; purified CAL PDZ, TMR-peptide fluorescence polarization, 1 h; inhibition, % at 24.9 µM; 0.92% of 300,000 active; AID 602252;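 active means mean inhibition of at least 30% with at least half of replicates also reaching 30%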
Numbers stand for hits; . = inactive; / = not tested or not shown; + = active, no number.

SMILES	dFosB activator	NTR1 agonist	PKA-R1A act	PKA-R2B activ	CAL PDZ FP-1	CAL PDZ FP-2
Cc1cc(C)cc(C(=O)N[C@@H](C)C(=O)N2CCC3(CC2)NCCc2[nH]cnc23)c1	.	.	.	.	.	.
COc1cc2nc(N(CCN(C)C)C(=O)c3ccc4ccccc4c3)sc2cc1OC	.	.	.	.	.	.
CCCn1c(SCC(=O)NCc2ccc3c(c2)OCO3)n[nH]c1=O	.	.	.	.	.	.
COc1ccc(CCNS(=O)(=O)c2ccc(-n3cnnn3)cc2)cc1OC	.	.	.	.	.	+
CCN(CC)CCn1c2ccccc2c2nc3ccc([N+](=O)[O-])cc3cc21	51	.	/	/	.	/
CCc1ccc(C(=O)NNC(=O)c2c(CC)noc2C)cc1	.	.	.	.	.	60
CC(=O)Nc1ccc(NC(=O)Cn2cnc3c(nnn3Cc3ccc(F)cc3)c2=O)cc1	.	.	.	.	.	.
O=C(NCCS(=O)(=O)NC1CCCC1)c1ccc(F)cc1	.	.	.	.	.	.
CN(C)S(=O)(=O)c1ccc(NC(=S)NC(=O)C2CCC2)cc1	.	.	.	.	.	.
CCN(CC)S(=O)(=O)c1ccc(NC(=S)NC(=O)C2CCC2)cc1	.	.	.	.	.	54
Cc1cc(C)cc(OCC(=O)OCC(=O)c2ccc3c(c2)NC(=O)CO3)c1	.	.	.	.	/	.
CCOc1ccc2nc(SCC(=O)c3ccc(O)cc3O)sc2c1	.	.	.	.	/	36
O=C(Nc1cc(Cl)ccc1Cl)C1CC(=O)N(c2ccccc2)C1 (centres undefined)	20	.	.	.	.	.
COc1ccc(OC)c(NC(=O)C(C)N2c3cccc4cccc(c34)S2(=O)=O)c1 (centres undefined)	.	.	.	.	.	73
COc1cccc(/C=N/NC(=O)c2ccc(COc3ccc(Cl)cc3Cl)o2)c1	.	.	.	.	.	/
Cc1cccc(NC(=O)CSCC(=O)N2CCN(C(=O)c3ccco3)CC2)c1	.	.	.	.	.	/
Cc1ccc(CNC(=O)C2CCN(S(=O)(=O)c3cccc4nonc34)CC2)cc1	21	.	.	.	.	.
CC(Cc1cccnc1)NC(=O)c1ccccc1OC1CCN(S(C)(=O)=O)CC1 (centres undefined)	.	.	.	.	.	31.0
COc1ccc(CNC(=O)[C@H](Cc2ccccc2)NC(=O)C2CCNCC2)cc1	.	.	.	.	.	.
COc1cc(/C=N/NC(=O)c2ccc(COc3ccccc3Cl)o2)cc(Br)c1O	34.4	.	.	.	.	.
N#Cc1c(N)nc(SCC(=O)NCc2ccc3c(c2)OCO3)c(C#N)c1-c1cccs1	.	.	.	.	.	.
COc1ccc(C2OC(=O)CC2C(=O)NCc2ccc(C)cc2)cc1OC (centres undefined)	.	.	.	.	.	.
O=C(CN(Cc1ccccc1)S(=O)(=O)c1ccc(F)cc1)NCCC1=CCCCC1	.	.	.	.	.	73.2
Cc1ccc(NC(=O)C(SCC(=O)O)c2ccccc2)cc1C (centres undefined)	.	.	.	.	.	69.3
CCCN(CC(=O)Nc1ccc(F)c(F)c1F)C(=O)Cc1ccc(S(=O)(=O)N2CCOCC2)s1	.	.	.	.	.	.
SMILES	dFosB activator	NTR1 agonist	PKA-R1A act	PKA-R2B activ	CAL PDZ FP-1	CAL PDZ FP-2
Cc1nnc(SCC(=O)Nc2nccs2)s1	.	.	.	.	.	79
COc1cccc(/C=N\NC(=O)c2ccc(Cn3cc(Br)c([N+](=O)[O-])n3)o2)c1O	23.6	.	.	.	.	.
O=C(CCc1c[nH]c2ccccc12)NCCc1ccc(Cl)cc1	.	.	.	.	.	36
NC(=O)NC(CC(=O)NCCc1ccccn1)c1ccccc1Cl (centres undefined)	.	.	.	.	.	.
O=C(Nc1ccc(Cl)cc1)NN1CCCCCC1	.	/	.	.	.	.
COC(=O)CNC(=O)C(C)(C)Oc1ccc(Cl)cc1	.	.	.	.	/	.
COc1ccc(Nc2nc(N3CCCCC3)c3ccccc3n2)cc1	.	.	.	.	.	.
COc1ccc(CNS(=O)(=O)c2c(C(=O)N3CCCCC3)c(C)n(C)c2C)cc1	.	.	.	.	.	.
Cc1nc2c(-c3ccccc3)cnn2c(N)c1-c1ccccc1	.	.	.	.	.	.
O=S(=O)(c1cccc(-c2n[nH]c(=S)o2)c1)N1CCOCC1	.	.	.	.	.	98
CNC(=O)c1c(Cl)cnn1-c1ccc(C)cc1	.	.	.	.	.	.
COc1cccc(NC(=O)c2cccc(C(=O)Nc3cccc(OC)c3)c2)c1	.	.	.	.	.	.
COc1ccc(NC(=S)N(CCN2CCOCC2)Cc2cc3cc4c(cc3[nH]c2=O)OCO4)cc1	/	.	/	/	/	/
CCOc1ccc(C(=O)CN2C(=O)NC3(CCCc4ccccc43)C2=O)cc1 (centres undefined)	/	/	.	.	/	/
O=C(COC(=O)c1cc(-c2ccco2)nc2ccccc12)NCc1ccccc1	.	.	.	.	/	.
O=C(CNCCc1ccccc1)N1CCc2ccccc2C1	.	.	.	.	.	45
COc1ccc(Nc2nc(NCc3ccco3)nc(N/N=C/c3ccc(O)cc3)n2)cc1	41.8	.	.	.	.	.
COc1ccc(/C=C2\SC(=O)N(CC(=O)NNC(=O)c3ccccc3O)C2=O)cc1OC	.	.	.	.	.	.
Cc1cc(C(=O)N/N=C/C=C/c2cccc([N+](=O)[O-])c2)n[nH]1	.	.	.	.	.	/
COc1ccccc1CNC(=O)COC(=O)c1cc(=O)[nH]c2ccccc12	.	.	.	.	.	/
CC(=O)Nc1ccc(NC(=O)C(C)OC(=O)/C(C#N)=C/c2ccc(N(C)C)cc2)cc1 (centres undefined)	36	.	.	.	.	.
COc1ccccc1/C=N\N=C(\N)c1ccccn1	.	.	.	.	.	.
COc1ccc(/C=C2\SC(=O)N(CC(=O)NCCC(C)C)C2=O)cc1OC	.	.	.	.	.	/
O=C(NC(=S)Nc1nc(-c2ccccc2)cs1)c1ccco1	.	.	.	.	.	.
O=C(COC(=O)CNC(=O)c1sc2ccccc2c1Cl)Nc1cc(Cl)cc(Cl)c1	167	.	.	.	.	.
COc1cc(C2Nc3cccc4cccc(c34)N2)cc(OC)c1O	41	.	.	.	.	.
Cc1nc(/C=[N+](\[O-])C(C)(C)/C=N/O)n(O)c1C	.	.	.	.	.	59
CCOC(=O)c1[nH]ncc1CN1CCN(Cc2ccccc2)C(CCO)C1 (centres undefined)	.	.	.	.	.	30.4
COCCCNC(=O)C1CC(=O)OC1c1ccc(OC)c(OC)c1 (centres undefined)	.	.	.	.	.	42
